In the library only some 1.8% were active in any assay of this set; here they are far more common.
SUMO1-SIM PPI – SUMO1-SIM interaction modulation | SUMO1 binding to a labelled peptide, TR-FRET, 1 h | AID 602429 | 360,000 compounds, 0.33% hits | inhibition, % at 20 µM; in the data active = inhibition above about 37%
Target sequence (P63165 whole entry, looked up): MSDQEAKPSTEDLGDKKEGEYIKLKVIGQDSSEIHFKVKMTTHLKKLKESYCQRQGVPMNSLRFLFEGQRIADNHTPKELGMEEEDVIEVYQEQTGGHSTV
STEP block – inhibitors of human striatal-enriched phosphatase STEP. AID 588621. inhibition, % at 20 µM. P54829. 360,000 compounds, 0.25% hits. recombinant STEP, OMFP fluorogenic substrate, fluorescence;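 active = inhibition at 20 µM, scaled per plate between control wells, above about 37%, limit read from the data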;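 note: 0% = DMSO with enzyme and substrate and 100% = substrate only without enzyme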
Target sequence (P54829 whole entry, looked up): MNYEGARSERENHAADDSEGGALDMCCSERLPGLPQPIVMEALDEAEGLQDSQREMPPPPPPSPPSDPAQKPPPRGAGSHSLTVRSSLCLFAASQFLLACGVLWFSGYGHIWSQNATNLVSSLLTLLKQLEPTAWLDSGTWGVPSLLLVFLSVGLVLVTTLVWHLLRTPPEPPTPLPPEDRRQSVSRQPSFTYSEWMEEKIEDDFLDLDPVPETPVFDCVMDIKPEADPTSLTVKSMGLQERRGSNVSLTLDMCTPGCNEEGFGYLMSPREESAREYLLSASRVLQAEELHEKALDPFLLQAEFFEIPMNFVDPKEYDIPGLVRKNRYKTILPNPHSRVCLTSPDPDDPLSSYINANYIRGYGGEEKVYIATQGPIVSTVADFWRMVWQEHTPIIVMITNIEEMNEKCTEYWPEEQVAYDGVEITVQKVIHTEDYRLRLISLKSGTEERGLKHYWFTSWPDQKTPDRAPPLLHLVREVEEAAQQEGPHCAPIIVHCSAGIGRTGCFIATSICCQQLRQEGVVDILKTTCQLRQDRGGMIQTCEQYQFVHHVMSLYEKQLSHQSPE
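Material: STEP (striatal-enriched tyrosine phosphatase) enzyme, cell-free; Compound dosing: 20 µM single dose in 1% DMSO; Technique: fluorescence read at 480 nm ex / 540 nm em; Times: reaction 20 min, ambient temperature; Medium: 50 mM Bis-Tris pH 6.0 with 2.5 mM DTT and 0.005% Tween 20; Also added: OMFP at 25 µM.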
Scp1 inh – inhibitors of human Scp-1 phosphatase; inhibition, % at 20 µM; Q9GZU7; 340,000 compounds, 0.88% hits; Recombinant Scp1, phosphopeptide, malachite green phosphate absorbance;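 active = inhibition above about 50% at 20 µM, limit read from the data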;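 note: plate controls were DMSO wells with enzyme for no effect and wells lacking enzyme for full effect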
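Test system – truncated SCP-1 phosphatase (76-261aa) · Reagent – Phosphorylated 17-residue peptide substrate · Incubation – 45 min room-temperature reaction, 5 min colour, 30 min stabiliser · Detection – colorimetric phosphate reagent with accelerator and stabiliser, absorbance at 630 nm · Measure – % inhibition at 20 µM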
DNMT1 block – DNMT1 (human) enzyme inhibition; inhibition (reported as % activation of signal), % at 10 µM; 360,000 compounds, 0.83% hits; P26358; DNMT1 molecular beacon, Hinp1I cleavage, fluorescence; in the data active = inhibition above about 50%
HKDC1 inhibitor – blocks human hexokinase HKDC1 activity. Q2TB90. recombinant HKDC1, G6PDH/diaphorase resazurin coupled fluorescence. inhibition, % at 20 µM. 340,000 compounds, 0.16% hits;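 active = inhibition above about 35% when tested at 20 µM, limit read from the data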;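 note: plate controls were DMSO wells with enzyme for no effect and DMSO wells lacking enzyme for full effect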
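Test system: Recombinant HKDC1 (HK5) hexokinase enzyme, produced in-house | Input: HKDC1 at 5 µg/mL | Buffer or medium: Tris pH 8.0 buffer with MgCl2, Tween-20, BSA, BME | Schedule: 90 min reaction incubation at room temperature, dark | Technique: Resazurin-to-resorufin fluorescence via G6PDH and diaphorase coupling, 525/613 nm | Controls: DMSO wells with and without enzyme mix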
LMPTP inh – blocks human LMPTP phosphatase. 360,000 compounds, 0.22% hits. inhibition, % at 20 µM. P24666. AID 651560. recombinant LMPTP-A, OMFP fluorogenic substrate, fluorescence intensity;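 active = compounds that cut the enzyme signal by at least half of the control window in the single-dose screen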;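 note: plate controls were DMSO wells with enzyme plus substrate for no effect and substrate without enzyme for full effect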
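Test system: LMPTP-A phosphatase enzyme; input: 0.625 nM LMPTP-A final; reagent: OMFP substrate, 400 µM final; compound dosing: 20 µM single dose, 3% DMSO; incubation: 50 min dark incubation at room temperature; measured by: endpoint fluorescence intensity from OMFP dephosphorylation; measure: % inhibition relative to no-enzyme and uninhibited control wells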
Scp-1 conf – confirmation of human Scp-1 phosphatase inhibitors. AID 540281. 2,500 compounds, 61% hits. inhibition, % at 20 µM. shares compounds with Scp1 inh. recombinant SCP-1 catalytic domain, phosphate release, malachite green absorbance;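 note: plate controls were DMSO with enzyme for no effect and buffer wells lacking enzyme for full effect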
Scp-1 MG ctr – counter-screen for Scp-1 inhibitors: colorimetric interference; shares compounds with Scp1 inh; Colorimetric interference counterscreen, malachite green absorbance 630 nm; apparent inhibition (interference), % at 20 µM; 2,500 tested, under 10 active; AID 540313;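 note: compounds added after enzyme reaction finished so only phosphate colour detection is probed; plate controls were DMSO wells with completed Scp-1 reaction for no effect and substrate wells lacking enzyme for full effect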
Scp-1 Tm shift – binds human Scp-1, shifting its melting temperature; shares compounds with Scp1 inh; Recombinant SCP1, Sypro Orange thermal shift Tm; thermal shift relative to vanadate control, % at 40 µM; 1,500 compounds, 25% hits;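 active = substances whose mean melting-temperature shift, as a percentage of the reference inhibitor's shift, reaches about 5.3%, limit read from the data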;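 note: 0% = Tm of DMSO wells and 100% = Tm with sodium orthovanadate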
An asterisk follows results filed as active.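 Rule for the calls, unless noted: active = inhibition of at least 30% at 20 µM; inactive = the rest.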

Screening CC1=CCC(C(=O)O)C(C(=O)Nc2ccc(-c3nc4ccc(C)cc4s3)cc2)C1 (centres undefined) returned SUMO1-SIM PPI 9, STEP block 2, Scp1 inh 50*, DNMT1 block 25, HKDC1 inhibitor 2, LMPTP inh 1, Scp-1 conf 65*, Scp-1 MG ctr -5 and Scp-1 Tm shift 4.
`CCc1nc2ccc(C(=O)N3CCN(c4ccc([N+](=O)[O-])cc4)CC3)cc2nc1CC` gave SUMO1-SIM PPI -11, STEP block 1, Scp1 inh -5, DNMT1 block -2, HKDC1 inhibitor 9 and LMPTP inh 1.
For CCCc1c(C(=O)N/N=C/c2cccs2)nnn1-c1nonc1N the results were SUMO1-SIM PPI 9, STEP block 1, Scp1 inh 30, DNMT1 block 20, HKDC1 inhibitor -1 and LMPTP inh 7.
CCCNC(=O)C1(C)CCN(Cc2ccc(-c3ccccc3)o2)C1 (centres undefined) was read as SUMO1-SIM PPI -2, STEP block 2, DNMT1 block 6 and LMPTP inh 1.
Screening C=Cc1ccc(CC2(C)C(=O)Nc3ccc(-c4cccnc4)cc32)cc1 (centres undefined) returned SUMO1-SIM PPI 3, STEP block 1, DNMT1 block -2 and LMPTP inh 1.
Screening Cc1oc(/N=C/c2cccc3ccccc23)c(C#N)c1C returned SUMO1-SIM PPI -5, STEP block 2, Scp1 inh 65*, DNMT1 block 41, HKDC1 inhibitor 19, LMPTP inh 1, Scp-1 conf -11 and Scp-1 MG ctr -8.
For COc1cc(/C=C2\SC(=O)N(CC(=O)Nc3ccccc3F)C2=O)cc(Cl)c1O the results were SUMO1-SIM PPI -2, STEP block 2, Scp1 inh -5, DNMT1 block 2, HKDC1 inhibitor 11 and LMPTP inh -1.
CC(=O)c1cccc(NC(=O)CCc2nnc3ccc(NCc4ccco4)nn23)c1 was read as SUMO1-SIM PPI 18, STEP block 5, Scp1 inh 59*, DNMT1 block 8, HKDC1 inhibitor 4, LMPTP inh 7, Scp-1 conf 43*, Scp-1 MG ctr -15 and Scp-1 Tm shift 2.
For COc1cccc(C2C(C#N)=C(N)OC3=C2C(=O)CC(c2ccco2)C3)c1OCc1ccc(F)cc1 (centres undefined) the results were SUMO1-SIM PPI 8, STEP block 2, Scp1 inh 8, DNMT1 block 10, HKDC1 inhibitor 3 and LMPTP inh 38.
COc1cc2c(cc1OC)-c1cc3ccc(OC)c(OC)c3c[n+]1CC2 was read as SUMO1-SIM PPI -15, STEP block 2, Scp1 inh -6, DNMT1 block -7, HKDC1 inhibitor 3 and LMPTP inh -1.
`O=C1NC(=S)S/C1=C1\Sc2ccccc2N1CCCS(=O)(=O)O` gave SUMO1-SIM PPI 5, STEP block 6, Scp1 inh -2, DNMT1 block 9, HKDC1 inhibitor 1 and LMPTP inh -1.
Screening COC(=O)c1ccccc1NC(=O)CSc1nc(N)cc(=O)[nH]1 returned SUMO1-SIM PPI 6, STEP block 3, Scp1 inh 57*, DNMT1 block 47, HKDC1 inhibitor -2, LMPTP inh 2, Scp-1 conf 34*, Scp-1 MG ctr -17 and Scp-1 Tm shift 0.
O=[N+]([O-])c1ccc(NN=Cc2cccc3ccccc23)nc1 was read as SUMO1-SIM PPI -6, STEP block -5, Scp1 inh -1, DNMT1 block 23, HKDC1 inhibitor -6 and LMPTP inh 2.
For Cc1sc2ncnc(SCC(=O)Nc3ncccc3O)c2c1C the results were SUMO1-SIM PPI 20, STEP block 5, Scp1 inh 59*, DNMT1 block 29, HKDC1 inhibitor 11, LMPTP inh 8, Scp-1 conf 72*, Scp-1 MG ctr -2 and Scp-1 Tm shift 9.8*.
`COc1cc(CCN=Cc2cc(Cl)cc(Cl)c2O)c([N+](=O)[O-])cc1OC` gave SUMO1-SIM PPI -5, STEP block -1, DNMT1 block -8 and LMPTP inh -1.
CC(C)CN(CC(C)C)S(=O)(=O)c1cc([N+](=O)[O-])ccc1N1CCCCCC1 was read as SUMO1-SIM PPI -2, STEP block 5, Scp1 inh 52*, DNMT1 block 3, HKDC1 inhibitor 3, LMPTP inh 5, Scp-1 conf -9 and Scp-1 MG ctr -12.
Screening CC(C(=O)N1CCCCC1)N1CCN(S(=O)(=O)c2ccc(Cl)cc2)CC1 (centres undefined) returned SUMO1-SIM PPI -3, STEP block -2, Scp1 inh 97*, DNMT1 block 5, HKDC1 inhibitor 0, LMPTP inh -1, Scp-1 conf 78*, Scp-1 MG ctr -13 and Scp-1 Tm shift -9.
Screening CCOc1cc(/C=C\c2nc(O)c([N+](=O)[O-])c(=O)[nH]2)ccc1OC(C)C returned SUMO1-SIM PPI -12, STEP block 0, Scp1 inh -2, DNMT1 block 4, HKDC1 inhibitor 5 and LMPTP inh -1.
COc1cc(/C=C2\C(=N)N3N=C(S(C)(=O)=O)SC3=NC2=O)cc(OC)c1OCCOc1ccc(C)cc1 was read as SUMO1-SIM PPI -5, STEP block 2, Scp1 inh 11, DNMT1 block -7, HKDC1 inhibitor 2 and LMPTP inh 1.
For COC(=O)Cn1c(=NC(=O)c2nc3ccccc3s2)sc2cc(S(N)(=O)=O)ccc21 the results were SUMO1-SIM PPI 3, STEP block 0, Scp1 inh 64*, DNMT1 block 14, HKDC1 inhibitor -5, LMPTP inh 28, Scp-1 conf 52*, Scp-1 MG ctr -15 and Scp-1 Tm shift 0.
Screening COc1ccc(CN2C[C@@H](CO)O[C@@H](n3cnc4c(N(C)C)ncnc43)C2)cc1 returned SUMO1-SIM PPI 6, STEP block 1, DNMT1 block 3 and LMPTP inh -1.
`O=C(Nc1cccc(Cl)c1)c1cccc(N2C(=O)C3CC=CCC3C2=O)c1` (centres undefined) gave SUMO1-SIM PPI 38, STEP block 19, Scp1 inh 52*, DNMT1 block 24, HKDC1 inhibitor 0, LMPTP inh 1, Scp-1 conf 28 and Scp-1 MG ctr -15.

Screens: PubChem, Sanford-Burnham Center for Chemical Genomics
